Many of the other results were omitted from the sample, so hits are more common in it than they were.
INS promoter act: TRM-6 insulin promoter activation | TRM-6 cells (human fetal islet line), insulin promoter eGFP reporter, imaging; plate-scaled: unstimulated 0, stimulated control 100 | activation, % at 2 µM | hit rate 0.81% among 130,000 | AID 1296;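 active = activation at 2 µM above a set limit, confirmed on inspection of the cell images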;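 note: share of cells whose green reporter signal exceeds an intensity cutoff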
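Material: TRM-6 insulin promoter–eGFP reporter cells. Buffer or medium: Low-glucose (5.5 mM) medium with tamoxifen. Probe or stimulus: tamoxifen at 0.75 µM added at seeding for reporter induction. Times: tamoxifen pre-incubation 15 h overnight, then compound exposure 48 h at 37 °C. Detection: high-content imaging of fixed cells with Hoechst nuclear stain.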
Large screens that a line does not name were inactive; [ ] = remark or other dose.

COC(=O)c1c(-c2ccncc2)csc1NC(=O)c1ccoc1C	none
O=S(=O)(NCc1ccco1)N1CCOCC1	INS promoter act 493.8
c1cnc(N2CCN(Cc3ccc4c(c3)OCO4)CC2)nc1	INS promoter act 313.6
CCN1CCN(C2=CC3=CC(=C(C#N)C#N)CCC3CC2)CC1 (centres undefined)	INS promoter act 614.3[fluoresces]
CC(c1ccc(F)cc1)n1c(Cn2ncc3ccccc3c2=O)n[nH]c1=S (centres undefined)	none
CCN1CC=C2C(C#N)=C(N)C(C#N)(C#N)[C@H](c3cccc(OC)c3OC)[C@H]2C1	INS promoter act 614.3
Cc1ccc2nc(COc3ccc(Cl)cc3)cc(=O)n2c1	none
CCc1ccc(C(C(=O)NC(C)(C)CC)N(Cc2ccco2)C(=O)Cn2nnc3ccccc32)cc1 (centres undefined)	none
COCCNC(=O)C(C)Oc1ccc(Cl)cc1Cl (centres undefined)	none
CCCc1ccc(C(C)NC(=O)c2cnccn2)cc1 (centres undefined)	none
CC(C)(C)c1csc(NC(=O)Cn2c(=O)oc3ccccc32)n1	INS promoter act 429
CC(C)(C)C(=O)NCCCc1ccccc1	none
CCOC(=O)C1CCCN(C(=O)CCc2ccccc2)C1 (centres undefined)	none
COc1cccc(NC(=O)CSc2nnc(-c3ccoc3C)n2CC2CCCO2)c1 (centres undefined)	none
COc1ccccc1CNC(=O)c1ccc(OC(C)C)cc1	none
COc1ccc(/C(O)=C2/C(=O)C(=O)N(CCN(C)C)C2c2cccnc2)cc1OC (centres undefined)	none
Cc1ccc(/C=C/C(=O)c2ccc(C)cc2)cc1	none
Cn1c(C(=O)OC(C(=O)NCc2ccco2)c2ccncc2)cc2sccc21 (centres undefined)	INS promoter act 633
Cc1ccc(C)c(S(=O)(=O)Nc2ccccc2C(=O)Nc2ccccc2N2CCOCC2)c1	none
CCOC(=O)C1=C(C)Nc2ccccc2N=C1NC(=O)Cc1ccc(Cl)c(Cl)c1	none
O=C(CCC(=O)OCCCC(F)(F)C(F)(F)F)Nc1ccccc1	none
CCN(CC)c1ccc(NC(=O)Nc2ccc(C(C)=O)cc2)cc1	none
C/C(=N\NC(=O)CC(C)C)c1ccc(N2CCCCC2)cc1	none
S=c1[nH]nc(-c2ccc3ccccc3n2)n1Cc1ccccc1	none
CC(=O)OC(COc1cccc(C)c1)Cn1cnc2ccccc21 (centres undefined)	INS promoter act 407
NC(=O)c1ccc(/C=N/O)nc1	none
Cc1ccc(S(=O)(=O)Nc2c(C)n(C)n(-c3ccccc3)c2=O)cc1C(=O)NCc1ccccn1	INS promoter act 142.9
COCCNC(=O)/C=C/c1c(Cl)cccc1Cl	none
CC(C)(C)OC(=O)N1CCN(c2ccc(CNC(=O)c3ccc(Cl)cc3)cc2)CC1	none
Nc1nc(F)cc(NCc2ccccc2)n1	none
COc1ccc(Cc2nnc(SCC(=O)c3ccc(OC)cc3)o2)cc1	none
CC(C)c1ccc(C(=O)NCCCN(C)C)cc1	none
CC1=C(C(=O)OCc2ccc(C)cc2)C(c2ccc(O)c([N+](=O)[O-])c2)NC(=O)N1 (centres undefined)	none
Cc1ccc(Cn2nnnc2CN2CCC(O)(c3ccc(F)cc3)CC2)cc1	none
O=C(CSc1nnc(-c2ccc(O)cc2)n1Cc1ccco1)c1ccccc1	INS promoter act 77.4
Cc1cc(Cl)ccc1OCC(=O)Nc1ccccc1N1CCOCC1	none
CCCCC(=O)NS(=O)(=O)c1ccc(N=NN2CCOCC2)cc1	none
CC(=O)NN1C(=O)/C(=C/c2ccc(C(C)C)cc2)SC1=S	none
COc1cccc(-c2nnc(NC(=O)c3ccc4ncsc4c3)o2)c1	none
O=C(COC(=O)c1ccc(CO)cc1)NCc1cccs1	none
Cc1cc(N2CCN(S(=O)(=O)c3ccc(Cl)cc3)CC2)c2ccccc2n1	INS promoter act 100.0
CCn1c(SCC(=O)Nc2cccc(NC(=O)c3cccs3)c2)nnc1-c1ccncc1	none
COc1cccc(N=C(N)N)c1	none
O=C(CCc1[nH]c2ccccc2c1Sc1ccccc1)NCCO	none
O=C(c1ccco1)N1CCN(S(=O)(=O)c2cccs2)CC1	none
C/C(=N\NC(=O)c1ccccc1-n1cccc1)C1CC1	none
N#C/C(=C\c1ccc(N2CCCCC2)o1)C(=O)Nc1cccc(Br)c1	none
CCOC(=O)Cn1nc(C)c(NC(=O)c2ccc([N+](=O)[O-])c(C)c2)c1C	none
CC(C)CCNC(=O)[C@@H](NC(=O)c1c(F)cccc1F)C(C)C	INS promoter act 94
O=C(c1ccc(Cl)c(S(=O)(=O)N2CCCCCC2)c1)N1CCN(c2ccccc2O)CC1	none
CCCCc1ccc(S(=O)(=O)N2CCN(C(=O)c3ccco3)CC2)cc1	none
Cn1c(SCC(=O)NCc2ccco2)nnc1-c1ccc(S(=O)(=O)N2CCOCC2)cc1	none
O=C1CC(NN2CCCCC2)C(=O)N1c1ccccc1 (centres undefined)	none
FC(F)(F)c1cc(-c2ccccc2)nc(N2CCOCC2)n1	none
CN(C)CCNc1ncnc2ccccc12	none
COc1ccc(NC(=O)c2ccsc2NC(C)=O)cc1	none
COc1cccc(NC(=O)C2C3C=CC4(O3)C2C(=O)N(C2CC2)C4C(=O)NC2CCCCC2C)c1 (centres undefined)	INS promoter act 810
CCN(C(=O)CN1CCOCC1)C1(C)C(=O)c2ccccc2C1=O	none
COc1ccc(Nc2nc(C)cc(=O)[nH]2)cc1	none
CCn1cc(C(=O)N(CCC(C)C)c2c(N)n(Cc3ccccc3)c(=O)[nH]c2=O)c(=O)c2ccc(C)nc21	none
CCOC(=O)N1CC=C2C(C#N)=C(N)C(C#N)(C#N)[C@H](c3ccccc3OCC)[C@H]2C1	none
Cc1ccc(C(=O)NC(=S)Nc2nc(-c3cccc([N+](=O)[O-])c3)cs2)c(Cl)c1	none
COc1ccc(C2N(c3ccccc3)CCN2c2ccccc2)cc1O	none
CCC(=O)N1CCN=C1SCc1ccc(Cl)cc1	INS promoter act 493.1
CCCCNc1cc(F)nc(N)n1	none
COc1cccc(C2C3CN(C)CC=C3C(C#N)=C(N)C2(C#N)C#N)c1OC (centres undefined)	INS promoter act 147.2
CCN(Cc1nc2ccccc2c(=O)[nH]1)Cc1cc(=O)oc2cc(OC)ccc12	none
Cc1ccc(Sc2ncccc2COC(=O)NC(C)C)cc1	none
Cc1cccc(NC(=O)CN2C(=O)N/C(=C/c3ccc(C)o3)C2=O)c1	none
Cc1ccc2c(c1)C(=O)C(=O)N2CC(=O)Nc1ccc(N2CCOCC2)cc1	none
CSc1ccc(/C=N/NC(=O)c2ccc(C)c(C)c2)cc1	none
CN(C(=O)CSC1=NC2C(N=N1)c1cc(Br)ccc1N2C)C1CCCCC1 (centres undefined)	none
CC(Sc1nc2ccccc2[nH]1)C(=O)Nc1ccccc1F (centres undefined)	none
COc1ccc(/C=C2\CC/C(=C\c3ccc(OC)c(OC)c3)C2=O)cc1OC	none
C=CCNc1nc(S(=O)Cc2ccc(C)cc2)nc2c1CCCC2 (centres undefined)	none
Cc1c(Cl)c(C(F)(F)F)nn1CC(=O)N1CCSCC1	none
N#C/C(=C\c1ccc([N+](=O)[O-])o1)C(=O)Nc1ccc(F)cc1	INS promoter act 400
Cc1ccc(-c2cc(C(=O)N/N=C/c3c(C)nn(C)c3C)c3ccccc3n2)c(C)c1	none

Source: PubChem BioAssay (Columbia University Molecular Screening Center)
